Laboratory results: ChEMBL document CHEMBL4330099, “Lead generation and optimization of novel GPR119 agonists with a spirocyclic cyclohexane structure” (Bioorg Med Chem Lett, 2019)
In brackets after ≈: the same amount, converted by molar mass.

Assays:
[1] = Solubility of the compound in Japanese pharmacopoeia first fluid at pH 1.2; type: physicochemical
How it was run: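 Solubility was measured in Japanese Pharmacopoeia 1st fluid for dissolution testing, adjusted to pH 1.2.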

[2] = target: T1, Glucose-dependent insulinotropic receptor (Homo sapiens, UniProt Q8TDV5); assay: Agonist activity at human GPR119 expressed in HEK293 cells assessed as intracellular cAMP accumulation after 30 mins by HTRF assay; type: functional, cell-based
T1 sequence (Q8TDV5 whole entry): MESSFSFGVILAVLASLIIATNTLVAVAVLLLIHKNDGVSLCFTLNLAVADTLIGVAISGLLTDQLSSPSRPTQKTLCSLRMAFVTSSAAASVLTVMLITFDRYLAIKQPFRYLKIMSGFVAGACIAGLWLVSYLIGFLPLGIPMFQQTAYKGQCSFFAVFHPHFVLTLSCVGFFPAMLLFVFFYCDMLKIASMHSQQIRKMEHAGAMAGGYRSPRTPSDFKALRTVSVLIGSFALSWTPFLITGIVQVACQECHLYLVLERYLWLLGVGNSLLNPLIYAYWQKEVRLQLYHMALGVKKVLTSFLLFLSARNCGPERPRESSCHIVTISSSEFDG
How it was run: (§1)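 Anti-cAMP cryptate in lysis buffer was then added for 3 h at room temperature in the dark, and cAMP was read by HTRF. EC50 is the concentration giving 50% of the maximal OEA response; intrinsic activity is expressed as % of OEA (100%).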

[3] = Solubility of the compound in FeSSIF; type: physicochemical
[4] = target: T2, Glucose-dependent insulinotropic receptor (Homo sapiens) (UniProt Q8TDV5); assay: Intrinsic activity at human GPR119 expressed in HEK293 cells assessed as intracellular cAMP accumulation after 30 mins by HTRF assay relative to oleoylethanolamide; type: functional, cell-based; how it was run: as §1
T2 sequence (whole entry): T1 sequence (Q8TDV5 whole entry)

[5] = Metabolic stability in human liver microsomes assessed as parent compound remaining at 5 uM after 1 hr; type: ADME, Microsome; details: read-out: Stability
How it was run: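 Compound (5 μM) was incubated with human liver microsomes ([…]) for 1 h. Percent of compound remaining was reported.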

[6] = Metabolic stability in rat liver microsomes assessed as parent compound remaining at 5 uM after 1 hr; type: ADME, Microsome; details: read-out: Stability
How it was run: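 Compound (5 μM) was incubated with rat liver microsomes ([…]) for 1 h. Percent of compound remaining was reported.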

Row | SMILES | solubility [1] [µM] | EC50 [2] [nM] | solubility [3] [µM] | Intrinsic activity [4] [%] | remaining at 1 h, 5 µM [5] [%] | remaining at 1 h, 5 µM [6] [%]
1 | Cc1c(Oc2ccc(S(C)(=O)=O)cc2F)ncnc1O[C@H]1CC[C@]2(CC1)COC(C)(C)C2 | < 0.5 | 59 | 33.4 (≈ 15.5 µg/mL) | 62 |  | 
2 | CN(c1ncnc2c1CCN2c1ccc(S(C)(=O)=O)cc1F)[C@H]1CC[C@]2(CC1)COC(C)(C)C2 | > 475 | 39 | 75.3 (≈ 36.8 µg/mL) | 118 | 99 | 94
3 | CC(C)c1c(Nc2ccc(S(C)(=O)=O)cc2F)ncnc1O[C@H]1CC[C@]2(CC1)COC(C)(C)C2 | 0.7 (≈ 0.344 µg/mL) | 98 | 4.3 (≈ 2.11 µg/mL) | 61 |  | 
4 | CC1(C)C[C@]2(CC[C@H](Oc3ncnc4c3CCN4c3ccc(S(C)(=O)=O)cc3F)CC2)CO1 | 18.9 (≈ 8.99 µg/mL) | 5 | 15.2 (≈ 7.23 µg/mL) | 90 |  | 
5 | Cc1c(Nc2ccc(S(C)(=O)=O)cc2)ncnc1O[C@H]1CC[C@]2(CC1)COC(C)(C)C2 | 4.4 (≈ 1.96 µg/mL) | 139 | 8.6 (≈ 3.83 µg/mL) | 92 |  | 
6 | Cc1c(Nc2ccc(S(C)(=O)=O)cc2F)ncnc1O[C@H]1CC[C@]2(CC1)COC(C)(C)C2 | 5.3 (≈ 2.46 µg/mL) | 13 | 15.8 (≈ 7.32 µg/mL) | 91 |  | 
7 | CN(c1cc(N2CCc3cc(S(C)(=O)=O)ccc32)ncn1)[C@H]1CC[C@]2(CC1)COC(C)(C)C2 | 418 (≈ 197 µg/mL) | 16 | 24.3 (≈ 11.4 µg/mL) | 108 | 89 | 80
8 | CC1(C)C[C@]2(CC[C@H](Oc3cc(N4CCc5cc(S(C)(=O)=O)ccc54)ncn3)CC2)CO1 | 7 (≈ 3.2 µg/mL) | 15 | 19.8 (≈ 9.06 µg/mL) | 87 |  | 
9 | CC1(C)C[C@]2(CC[C@H](c3nc(COc4ccc(-n5cnnn5)cc4)cs3)CC2)CO1 |  | 85 |  | 79 |  | 
10 | Cc1c(O[C@H]2CC[C@]3(CC2)COC(C)(C)C3)ncnc1N1CCc2cc(S(C)(=O)=O)ccc21 | 2.8 (≈ 1.32 µg/mL) | > 1000 | 25.5 (≈ 12 µg/mL) | 38 |  | 
11 | Cc1c(Nc2ccc(C(=O)N(C)C)cc2F)ncnc1O[C@H]1CC[C@]2(CC1)COC(C)(C)C2 | 128 (≈ 58.7 µg/mL) | 33 | 65.2 (≈ 29.8 µg/mL) | 101 | 77 | 44
12 | Cc1c(O[C@H]2CC[C@]3(CC2)COC(C)(C)C3)ncnc1N(C)c1ccc(S(C)(=O)=O)cc1F | 13 (≈ 6.21 µg/mL) | > 1000 | 42.5 (≈ 20.3 µg/mL) | 17 |  | 
13 | CC(O[C@H]1CC[C@]2(CC1)COC(C)(C)C2)c1nc(-c2ccc(S(C)(=O)=O)c(F)c2)no1 (some centres undefined) |  | 89 |  | 109 |  | 
14 | CCc1c(Nc2ccc(S(C)(=O)=O)cc2F)ncnc1O[C@H]1CC[C@]2(CC1)COC(C)(C)C2 | 4.6 (≈ 2.2 µg/mL) | 42 | 67.5 (≈ 32.2 µg/mL) | 82 |  | 
15 | Cc1c(Nc2ccc(S(C)(=O)=O)cc2F)ncnc1N(C)[C@H]1CC[C@]2(CC1)COC(C)(C)C2 | > 475 | 45 | 49.8 (≈ 23.7 µg/mL) | 128 | 91 | 93
